≈ marks a conversion by molar mass, not a printed value. *1 amine or outer side, *2 acyl side, *3 side chain or, on linkers, in order; H or OH if unused. Where a SMILES comes first, the peptide text is derived from it. Bridges are numbered along the chain shown (N, C = ends). [ ]: non-standard residue; d: D form. The star is where a group is joined. hTyr(3S-OH,4S-OH,3'-OSO3H) = N[C@H](C(=O)O)[C@H](O)[C@@H](O)c1ccc(O)c(OS(=O)(=O)O)c1; Orn(4R-OH,5R-OH) = O=C([C@H](C[C@@H](O)[C@@H](O)N[*:3])N[*:1])[*:2]; Pro(3S-OH,4S-Me) = C[C@H]1CN[C@H](C(=O)O)[C@H]1O; X1 = CCCCCOc1ccc(-c2cc(-c3ccc(C(=O)*)cc3)no2)cc1; Gln(3R-OH) = NC(=O)C[C@@H](O)[C@H](N)C(=O)O; Hyp = O=C(O)[C@@H]1C[C@@H](O)CN1
What was measured:
Nakaseomyces glabratus [1] = test: Antifungal activity against Candida glabrata isolate 570 infected in ICR/Swiss neutropenic mouse assessed as dose required for 1-log kill after 24 hrs; assay type: functional
Summary of the method: (§1)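 Neutropenic mice (cyclophosphamide sc 150 mg/kg day −4, 100 mg/kg day −1 and +2) infected iv by tail vein 2 h before therapy. Micafungin given ip every 24 h for 4 days at six fourfold-spaced dose levels, 0.078–80 mg/kg/24 h, 3 mice per group. Kidney CFU read at 96 h. Hill-model fit; dose giving 1 log10 below start-of-therapy burden.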

[2] = Ratio of AUC in ICR/Swiss neutropenic mouse at static dose of 2.84 mg/kg, ip after 24 hrs to MIC for Candida albicans isolate 98-210; assay type: functional; settings: route intraperitoneal
[3] = Ratio of AUC in ICR/Swiss neutropenic mouse at static dose of 2.84 mg/kg, ip after 24 hrs to MIC for Candida albicans isolate K1; assay type: functional; settings: route intraperitoneal
[4] = Ratio of AUC in ICR/Swiss neutropenic mouse at static dose of 9.25 mg/kg, ip after 24 hrs to MIC for Candida glabrata isolate 37661; assay type: functional; settings: route intraperitoneal
[5] = Ratio of AUC in ICR/Swiss neutropenic mouse at static dose of 0.41 mg/kg, ip after 24 hrs to MIC for Candida glabrata isolate 33609; assay type: functional; settings: route intraperitoneal
[6] = Ratio of fAUC in ICR/Swiss neutropenic mouse at static dose of 2.53 mg/kg, ip after 24 hrs to MIC for Candida albicans isolate 98-17; assay type: functional; settings: route intraperitoneal
[7] = Ratio of fAUC in ICR/Swiss neutropenic mouse at static dose of 1.80 mg/kg, ip after 24 hrs to MIC for Candida glabrata isolate 5592; assay type: functional; settings: dose 1.8 mg/kg; route intraperitoneal
[8] = Ratio of fAUC in ICR/Swiss neutropenic mouse at static dose of 0.90 mg/kg, ip after 24 hrs to MIC for Candida glabrata isolate 5376; assay type: functional; settings: dose 0.9 mg/kg; route intraperitoneal
[9] = Ratio of fAUC in ICR/Swiss neutropenic mouse at static dose of 3.88 mg/kg, ip after 24 hrs to MIC for Candida glabrata isolate 33616; assay type: functional; settings: route intraperitoneal
[10] = Ratio of AUC in ICR/Swiss neutropenic mouse at 1-Log kill dose of 2.36 mg/kg, ip after 24 hrs to MIC for Candida albicans isolate 580; assay type: functional; settings: route intraperitoneal
[11] = Ratio of AUC in ICR/Swiss neutropenic mouse at 1-Log kill dose of 1.40 mg/kg, ip after 24 hrs to MIC for Candida glabrata isolate 33609; assay type: functional; settings: dose 1.4 mg/kg; route intraperitoneal
[12] = Ratio of AUC in ICR/Swiss neutropenic mouse at 1-Log kill dose of 5.46 mg/kg, ip after 24 hrs to MIC for Candida glabrata isolate 5592; assay type: functional; settings: route intraperitoneal
[13] = Ratio of fAUC in ICR/Swiss neutropenic mouse at 1-Log kill dose of 4.26 mg/kg, ip after 24 hrs to MIC for Candida glabrata isolate 34341; assay type: functional; settings: route intraperitoneal
[14] = Ratio of fAUC in ICR/Swiss neutropenic mouse at 1-Log kill dose of 1.69 mg/kg, ip after 24 hrs to MIC for Candida glabrata isolate 32930; assay type: functional; settings: route intraperitoneal
[15] = Ratio of fAUC in ICR/Swiss neutropenic mouse at 1-Log kill dose of 2.0 mg/kg, ip after 24 hrs to MIC for Candida glabrata isolate 5376; assay type: functional; settings: route intraperitoneal
Candida albicans [16] = test: Antifungal activity against Candida albicans isolate K1 by CLSI method; assay type: functional
Summary of the method: (§2)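 Broth microdilution MIC per CLSI M27-A2. Two endpoints were read against the drug-free control well: partial inhibition (M1, CLSI recommended) and complete inhibition (M2). Tests were run in duplicate on four separate occasions, and the value is the mean.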

Nakaseomyces glabratus [17] = test: Antifungal activity against Candida glabrata isolate 35315 by CLSI method; assay type: functional
Summary of the method: (§3)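 Broth microdilution per CLSI M27-A2. The MIC was read at partial inhibition (M1) and at complete inhibition (M2) against the drug-free control. Done in duplicate on four separate occasions and reported as the mean.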

Nakaseomyces glabratus [18] = test: Antifungal activity against Candida glabrata isolate 33609 by CLSI method; assay type: functional; summary of the method: as §2
Nakaseomyces glabratus [19] = test: Antifungal activity against Candida glabrata isolate 513 by CLSI method; assay type: functional; summary of the method: as §2
Nakaseomyces glabratus [20] = test: Antifungal activity against Candida glabrata isolate 33616 by CLSI method; assay type: functional; summary of the method: as §3
[21] = AUC (0 to infinity) in Candida infected ICR/Swiss neutropenic mouse at 80 mg/kg, ip; assay type: ADME, organism-based; design: time infinity, dose 80 mg/kg, route intraperitoneal; settings: plasma
Summary of the method: (§4)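 Single intraperitoneal micafungin doses (80, 20, 5 mg/kg in 0.2 ml, 0.15 M NaCl) given to infected neutropenic mice. Serum was taken from 3 mice per time point at 1, 2, 4, 6, 8, 12, 24 and 48 h. Drug was measured by microbiologic assay with C. albicans K1 (LLOQ 0.12 μg/ml). Noncompartmental analysis; half-life by nonlinear least squares; AUC by trapezoidal rule.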

[22] = Half life in Candida infected ICR/Swiss neutropenic mouse at 80 mg/kg, ip; assay type: ADME, organism-based; design: dose 80 mg/kg, route intraperitoneal; settings: in vivo; summary of the method: as §4
[23] = Half life in Candida infected ICR/Swiss neutropenic mouse at 5 mg/kg, ip; assay type: ADME, organism-based; design: dose 5 mg/kg, route intraperitoneal; settings: in vivo; summary of the method: as §4
Candida albicans [24] = test: Fungistatic activity against Candida albicans isolate 98-210 infected in ICR/Swiss neutropenic mouse after 24 hrs; assay type: functional
Summary of the method: (§5)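 Neutropenic female ICR/Swiss mice received cyclophosphamide sc at 150 mg/kg on day −4, 100 mg/kg on day −1 and 100 mg/kg on day +2. Mice were infected iv via the tail vein, and ip micafungin in 0.15 M NaCl started 2 h later. Six dose levels from 0.078 to 80 mg/kg/24 h were given q24h for 4 days, 3 mice per dose. Kidney CFU were counted at 96 h. The static dose was derived from a sigmoid Emax (Hill) fit.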

Candida albicans [25] = test: Fungistatic activity against Candida albicans isolate 580 infected in ICR/Swiss neutropenic mouse after 24 hrs; assay type: functional; summary of the method: as §5
Candida albicans [26] = test: Fungistatic activity against Candida albicans isolate K1 infected in ICR/Swiss neutropenic mouse after 24 hrs; assay type: functional; summary of the method: as §5
Nakaseomyces glabratus [27] = test: Fungistatic activity against Candida glabrata isolate 35315 infected in ICR/Swiss neutropenic mouse after 24 hrs; assay type: functional; summary of the method: as §5
Nakaseomyces glabratus [28] = test: Fungistatic activity against Candida glabrata isolate 5376 infected in ICR/Swiss neutropenic mouse after 24 hrs; assay type: functional; summary of the method: as §5
Nakaseomyces glabratus [29] = test: Fungistatic activity against Candida glabrata isolate 570 infected in ICR/Swiss neutropenic mouse after 24 hrs; assay type: functional; summary of the method: as §5
Candida albicans [30] = test: Antifungal activity against Candida albicans isolate 98-17 infected in ICR/Swiss neutropenic mouse assessed as dose required for 1-log kill after 24 hrs; assay type: functional; summary of the method: as §1
Candida albicans [31] = test: Antifungal activity against Candida albicans isolate 580 infected in ICR/Swiss neutropenic mouse assessed as dose required for 1-log kill after 24 hrs; assay type: functional; summary of the method: as §1
Nakaseomyces glabratus [32] = test: Antifungal activity against Candida glabrata isolate 37661 infected in ICR/Swiss neutropenic mouse assessed as dose required for 1-log kill after 24 hrs; assay type: functional; summary of the method: as §1
Nakaseomyces glabratus [33] = test: Antifungal activity against Candida glabrata isolate 34341 infected in ICR/Swiss neutropenic mouse assessed as dose required for 1-log kill after 24 hrs; assay type: functional; summary of the method: as §1

## CCCCCOc1ccc(-c2cc(-c3ccc(C(=O)N[C@H]4C[C@@H](O)[C@@H](O)NC(=O)[C@@H]5[C@@H](O)[C@@H](C)CN5C(=O)[C@H]([C@H](O)CC(N)=O)NC(=O)[C@H]([C@H](O)[C@@H](O)c5ccc(O)c(OS(=O)(=O)O)c5)NC(=O)[C@@H]5C[C@@H](O)CN5C(=O)[C@H]([C@@H](C)O)NC4=O)cc3)no2)cc1 [MICAFUNGIN] (X1-[Orn(4R-OH,5R-OH)]T[Hyp][hTyr(3S-OH,4S-OH,3'-OSO3H)][Gln(3R-OH)][Pro(3S-OH,4S-Me)]; lactam 1-C)
Nakaseomyces glabratus [1]
  Activity: 6.7 mg/kg
[2]
  RatioAUC/MIC: 5200
[3]
  RatioAUC/MIC: 5200
[4]
  RatioAUC/MIC: 984
[5]
  RatioAUC/MIC: 753
[6]
  fAUC/MIC: 5.9
[7]
  fAUC/MIC: 8.4
[8]
  fAUC/MIC: 8.9
[9]
  fAUC/MIC: 1.1
[10]
  RatioAUC/MIC: 1686
[11]
  RatioAUC/MIC: 2600
[12]
  RatioAUC/MIC: 10000
[13]
  fAUC/MIC: 4.9
[14]
  fAUC/MIC: 7.8
[15]
  fAUC/MIC: 19.7
Candida albicans [16]
  MIC: 0.03 µg/mL (≈ 0.0236 µM)
  MIC50: 0.016 µg/mL (≈ 0.0126 µM)
Nakaseomyces glabratus [17]
  MIC: 0.12 µg/mL (≈ 0.0945 µM)
  MIC50: 0.06 µg/mL (≈ 0.0472 µM)
Nakaseomyces glabratus [18]
  MIC: 0.016 µg/mL (≈ 0.0126 µM)
  MIC50: 0.016 µg/mL (≈ 0.0126 µM)
Nakaseomyces glabratus [19]
  MIC: 0.03 µg/mL (≈ 0.0236 µM)
  MIC50: 0.016 µg/mL (≈ 0.0126 µM)
Nakaseomyces glabratus [20]
  MIC: 0.5 µg/mL (≈ 0.394 µM)
  MIC50: 0.25 µg/mL (≈ 0.197 µM)
[21]
  AUC(0-inf): 1400 µg·h/mL
[22]
  half-life: 16 h
[23]
  half-life: 7.5 h
Candida albicans [24]
  Activity: 2.84 mg/kg
Candida albicans [25]
  Activity: 1.98 mg/kg
Candida albicans [26]
  Activity: 2.84 mg/kg
Nakaseomyces glabratus [27]
  Activity: 2.4 mg/kg
Nakaseomyces glabratus [28]
  Activity: 0.9 mg/kg
Nakaseomyces glabratus [29]
  Activity: 3.76 mg/kg
Candida albicans [30]
  Activity: 4.6 mg/kg
Candida albicans [31]
  Activity: 2.36 mg/kg
Nakaseomyces glabratus [32]
  Activity: 20.6 mg/kg
Nakaseomyces glabratus [33]
  Activity: 4.26 mg/kg

From ChEMBL document CHEMBL1275496, “In vivo pharmacodynamic target investigation for micafungin against Candida albicans and C. glabrata in a neutropenic murine candidiasis model” (Antimicrob Agents Chemother, 2008)
